# Screens from PubChem BioAssay.
# A selection: hits, their analogues and other compounds. The true share with any hit is near 4.8%.
# T cruzi repl – T. cruzi replication inhibition | T. cruzi beta-gal in NIH3T3, luminescence, 90 h | inhibition, % (test concentration not listed) | actives 1.4% (n = 300,000) | AID 1885;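 active = mean inhibition across valid replicates above about 55%, limit read from the data; inconclusive = mean below that limit but half or more replicates reach it; inactive = mean below it, under half of replicates reach it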;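 also: signal also drops with host cell toxicity which is not excluded here; 0% = plate median of DMSO wells and 100% = zero luminescence signal; higher percent means less beta-gal luminescence so fewer parasites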
#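 Material: NIH/3T3 host cells with β-galactosidase reporter T. cruzi; Input: 5,000 host fibroblasts per well; Medium: DMEM, 2% fetal bovine serum; Compound: 50 nL DMSO compound solution per well; Schedule: 3 h host attachment, then at least 90 h co-culture; Detection: luminescent β-galactosidase signal after 60 min lysis.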
# CSC inhib – cancer stem cell inhibition; inhibition, % at 7.5 µM; cancer stem cell-like cells viability, luminescence; actives 1.1% (n = 300,000); in the data active = inhibition above about 75%; inconclusive = no clear call, values can overlap the other calls; tested in HMLE shEcad cells
# Efflux pump inh – blocks antifungal efflux pumps in multiplex yeast assay; S. cerevisiae Candida pump triplex, Nile Red efflux; inhibition, % at 10 µM; actives 0.44% (n = 330,000); AID 485275;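 active = plate passing quality check with inhibition over a set limit, or well fluorescence over plate mean plus 4 SD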;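 also: Nile Red retained in pooled yeast measured as flow cytometry median fluorescence; 0% = buffer negative control and 100% = Enniatin B positive control; higher means more Nile Red kept so more efflux inhibition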
# WT yeast gro inh – growth inhibition of WT yeast, mitochondrial fusion screen; mitochondrial fusion phenotypic screen, WT strain; inhibition, % at 10 µM; actives 2.1% (n = 190,000); AID 1362; in the data active = inhibition above about 58%; tested in S. cerevisiae
# Mot1-301 SUMO – blocks SUMOylation pathway, rescuing yeast Mot1-301 growth. AID 2716. actives 1% (n = 320,000). growth rescue, % at 18.8 µM. S. cerevisiae Mot1-301 growth rescue, ATP luminescence, 38.5C; percent above DMSO median, 100 means doubled;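 active = every valid replicate shows activation above 250% relative to neutral control wells; inactive = the rest, any valid replicate at or below 250%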;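 also: OY570 slx delta 5 strain wells were the positive control but not used for scaling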
# Beta cell apopt – beta cell apoptosis inhibition. INS-1E cytokine-induced death, ATP luminescence, 48 h; percent of positive-control rescue, neutral wells zero. protection from apoptosis, % (test concentration not listed). actives 0.8% (n = 300,000);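 active = Every replicate reaches about 75%, or at least half do and their mean reaches it too, limit read from the data; inconclusive = At least half of replicates reach the limit but their mean does not; inactive = Under half of replicates reach the limit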;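 also: 0% = cytokine-treated negative control wells and 100% = positive control rescue; higher means more ATP so stronger rescue from cytokine killing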
# The depositor's hits bear a star; ? = inconclusive; / = no result given.
SMILES,T cruzi repl,CSC inhib,Efflux pump inh,WT yeast gro inh,Mot1-301 SUMO,Beta cell apopt
Cn1c(=O)cc(OCC(=O)NCc2cccs2)c2ccccc21,16,-2,0,1,-3,-5
O=C(N/N=C/c1ccc([N+](=O)[O-])o1)c1cc(-c2cccc(Br)c2)nc2ccccc12,63*,5,0,36,111,2
CCCn1c2c(c(O)c(C(=O)Nc3nc4ccccc4s3)c1=O)CCCC2,0,-5,0,8,-10,-7
Cc1c(Cc2ccccc2)sc(/N=C/c2ccc3ccccc3c2)c1C(N)=O,/,49,0,1,-12,4
Cc1ccc(NC(=O)NCc2ccccn2)c(C)c1,/,-5,0,/,4,2
CC(C)CN(C(=O)c1ccco1)c1nc2ccccc2s1,11,/,0,46,189,-3
CCSc1ccccc1C(=O)Nc1ccc(S(=O)(=O)NC(C)=O)cc1,3,-5,0,-1,-13,-3
COc1ccc(-c2cc(C(F)(F)F)nc(NCc3cccs3)n2)cc1,55*,39,0,16,4,3
O=C(Nn1c(-c2ccccc2)nc2ccccc2c1=O)C1CCC1,-15,-4,0,70*,17,-6
Cc1ccc(C(=O)CC(=O)c2cccc(F)c2)c(O)c1,7,4,0,69*,-36,12
COc1ccc(CCn2c(-c3cc([N+](=O)[O-])cc([N+](=O)[O-])c3)nc3nc4ccccc4nc32)cc1OC,62*,-4,0,10,-19,47
CCCC(C)C(=O)Nc1ncc(S(=O)(=O)c2ccc([N+](=O)[O-])cc2)s1 (stereo unspecified),63*,6,0,/,3,/
COc1ccc(NC(=O)CNc2cccc(C#N)c2)cc1Cl,-10,-13,0,71*,/,6
CCOc1ccc(NC(=O)CC2C(=O)N(C)C(=S)N2Cc2ccco2)cc1 (stereo unspecified),-26,-4,0,2,-18,-7
Cc1cccc(C2=N/C(=C\c3cccs3)C(=O)O2)c1,-6,5,0,-6,13,1
CC(C)Sc1nc2[nH]ncc2c(=O)[nH]1,-3,1,0,9,-8,-10
O=Nc1c(O)n(Cc2ccc(Cl)c(Cl)c2)c2ccccc12,9,84*,0,2,/,11
Cc1ccc(CNCC(O)(c2ccccc2)c2ccccc2)cc1,18,-10,0,/,-16,3
CC1C(=O)C(C)C(c2ccc([N+](=O)[O-])cc2)NC1c1ccc([N+](=O)[O-])cc1 (stereo unspecified),67*,56,0,20,-14,2
Cc1ccc(NC(=O)c2cc([N+](=O)[O-])ccc2NCc2cccnc2)cc1Cl,57*,-8,0,22,-10,31
COc1ccc(NC(=O)COc2ccccc2)c(OC)c1,20,10,0,3,725,1
N#CNC(=Nc1ccc(Cl)cc1)Oc1ccccc1,-2,7,0,/,0,-5
COc1ccc(CNC(=O)CCc2c(C)nc3cc(-c4ccccc4OC)nn3c2C)cc1,41,-8,0,/,-25,-1
Cc1cc(C(=O)NNC(=O)c2ccc(Cl)cc2Cl)c(C)o1,-7,10,0,/,-9,/
Cc1ccc(OCc2cc(C(=O)N3CC4C[C@@H]5CC3C[C@H](C4)C5)no2)cc1C,23,-7,0,/,28,-1
SMILES,T cruzi repl,CSC inhib,Efflux pump inh,WT yeast gro inh,Mot1-301 SUMO,Beta cell apopt
CC1=NN(c2ccc(Cl)cc2)C(=O)/C1=C\c1cccn1-c1ccc(S(N)(=O)=O)cc1,-4,-1,0,81*,10,-15
CCN(CC(=O)Nc1ccc(NC(C)=O)cc1)C(=O)c1cccnc1Sc1ccc(C)c(C)c1,1,-14,0,/,9,2
Cc1noc2ncnc(Sc3ccc(Cl)cc3)c12,36,51,0,-2,324*,-49
COc1ccc(N/N=C(/C(C)=O)N2CCCc3ccccc32)cc1,28,88*,0,/,-7,-16
CC(=O)c1ccc(NC(=S)N2CCCCCC2)cc1,-1,-17,0,-2,161,-2
O=C(Nc1ccc(S(=O)(=O)Nc2nccs2)cc1)c1cc(-c2ccccc2)nc2ccccc12,-3,-10,0,-3,-4,4
Cc1ccc(C(=O)Nc2nc(-c3ccccc3)c(-c3ccccc3)o2)cc1,59*,/,0,69*,-9,21
COc1ccc(CCNCC(=O)Nc2ccccc2C(F)(F)F)cc1,-5,-6,0,-2,-7,-3
Cc1ccc(/C(N)=N/OC(=O)N2CCOCC2)cc1,55*,/,0,49,6,/
CC(=O)Nc1ccc(C(=O)OCC(=O)N(Cc2ccccc2)C(C)(C)C)cc1,2,3,0,-4,329,-1
Cc1nn(Cc2cccc(C(=O)Nc3ccn(Cc4c(F)c(F)cc(F)c4F)n3)c2)c(C)c1[N+](=O)[O-],68*,/,0,8,0,1
COc1ccc(NC(=O)Cc2c(C)n(C(=O)c3ccc(Cl)cc3)c3ccc(OC)cc23)cc1,44,13,0,-21,17,-3
O=C(Nc1ccc2c(c1)CCC2)c1cc(S(=O)(=O)Nc2ccc(F)cc2)c(Cl)cc1Cl,19,109*,0,48,-1,6
Cc1ccc(S(=O)(=O)c2c(N)n(/N=C/c3ccco3)c3nc4ccccc4nc23)cc1C,46,15,0,19,13,8
O=C(Cn1cnc2scc(-c3cccc([N+](=O)[O-])c3)c2c1=O)NCc1ccco1,22,-7,0,7,14,2
CC(=O)[C@@]1(O)C(C)CC2C3C=C(C)C4=Cc5c(cnn5-c5ccccc5)C[C@]4(C)C3C(O)C[C@@]21C (stereo partly specified),64*,100*,0,/,29,-2
O=C(C1CCCN(S(=O)(=O)c2cccc3cccnc23)C1)N1CCN(c2ccc(F)cc2)CC1 (stereo unspecified),10,7,0,0,-11,-2
C[C@H](CO)N1C[C@H](C)[C@@H](CN(C)S(=O)(=O)c2cccs2)Oc2c(NC(=O)NC3CCCCC3)cccc2C1=O,/,/,0,/,-10,-5
C/C(=N\NC(=S)NC1CCCCC1)c1c(F)cccc1F,-3,30,0,74*,55,-4
O=c1c2ccccc2n(Cc2ccc(F)cc2)c(=O)n1C1CCCC1,6,5,0,77*,18,2
Cc1nn(C)c(C)c1CN(Cc1nc(CCC(C)C)no1)C(C)C,33,-1,0,4,5,94*
Cc1nc(Nc2ccc(Cl)c(Cl)c2)sc1C(=O)Nc1ccccc1,50,88*,0,93,-73,86*
CN(/N=C\c1ccc(O)c(O)c1)c1nc(-c2ccccc2)cc(-c2ccccc2)n1,6,22,0,71*,-3,-3
CC1CCC(C(C)C)C(OC(=O)COC(=O)c2ccc(N)cc2)C1 (stereo unspecified),-8,?,0,32,21,7
CC1(C)CC[C@]2(CO)[C@@H](O)C[C@]3(C)C(=CCC4[C@@]5(C)CC[C@H](O)C(C)(C)C5CC[C@]43C)[C@@H]2C1 (stereo partly specified),43,102*,0,/,-2,11
CCN(CC)CCN(C(=O)CCS(=O)(=O)c1ccccc1)c1nc2cc3c(cc2s1)OCO3,60*,4,0,/,2,4
